# In ChEMBL document CHEMBL2331205, “Anti-hepatitis B virus and anti-cancer activities of novel isoflavone analogs” (Eur J Med Chem, 2013):
# Tested on: Hepatitis B virus
# Experiment: Antiviral activity against HBV infected in human HepG2(2.2.15) cells assessed as inhibition of HBeAg production after 9 days by ELISA
# Type: functional, organism-based
# Conditions: HepG2 2.2.15, 216 h
# Outline: (§1)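 HepG2 2.2.15 cells (HBV-producing) given a range of compound concentrations for nine days; culture supernatants collected and HBsAg or HBeAg levels measured by ELISA. IC50 taken as the concentration giving 50% inhibition of antigen level.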
row,Structure (SMILES),IC50 [µM]
1,COc1ccc(NC(=O)/C=C/c2coc3cc(OC)ccc3c2=O)cc1,> 100
2,CCOc1ccc(NC(=O)/C=C/c2coc3cc(OC)ccc3c2=O)cc1,> 100
3,COc1ccc2c(=O)c(/C=C/C(=O)Nc3ccc(F)cc3)coc2c1,> 100
4,COc1ccc2c(=O)c(/C=C/C(=O)Nc3ccccc3Cl)coc2c1,> 100
5,COc1ccc2c(=O)c(/C=C/C(=O)NCc3ccccc3)coc2c1,> 100
6,COc1ccc2c(=O)c(/C=C/C(=O)Nc3cccc(C)c3)coc2c1,> 100
7,COc1ccc2c(=O)c(/C=C/C(=O)Nc3ccc(C)cc3)coc2c1,> 100
8,COc1ccc2c(=O)c(/C=C/C(=O)Nc3cc(C)ccc3C)coc2c1,> 100

# Tested on: not listed separately
# Experiment: Growth inhibition of human QGY7701 cells after 48 hrs by MTT assay
# Type: functional
# Conditions: QGY7701, 48 h
# Outline: (§2)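 Cells seeded at 8000/well, treated 24 h later in duplicate with a range of concentrations (DMSO stock 10 g/L diluted in fresh medium), 48 h at 37 °C, 5% CO2. MTT (5 mg/ml in PBS) added for 4 h, formazan dissolved in DMSO, absorbance read at 570 nm. IC50 is the concentration giving 50% survival.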
row,Structure (SMILES),IC50 [µM]
1,COc1ccc(NC(=O)/C=C/c2coc3cc(OC)ccc3c2=O)cc1,> 100
2,CCOc1ccc(NC(=O)/C=C/c2coc3cc(OC)ccc3c2=O)cc1,> 100
3,COc1ccc2c(=O)c(/C=C/C(=O)Nc3ccc(F)cc3)coc2c1,> 100
4,COc1ccc2c(=O)c(/C=C/C(=O)Nc3ccccc3Cl)coc2c1,23
5,COc1ccc2c(=O)c(/C=C/C(=O)NCc3ccccc3)coc2c1,> 100
6,COc1ccc2c(=O)c(/C=C/C(=O)Nc3cccc(C)c3)coc2c1,> 100
7,COc1ccc2c(=O)c(/C=C/C(=O)Nc3ccc(C)cc3)coc2c1,39.3
8,COc1ccc2c(=O)c(/C=C/C(=O)Nc3cc(C)ccc3C)coc2c1,> 100

# Tested on: Hepatitis B virus
# Experiment: Antiviral activity against HBV infected in human HepG2(2.2.15) cells assessed as inhibition of HBsAg production after 9 days by ELISA
# Type: functional, organism-based
# Conditions: HepG2 2.2.15, 216 h
# Outline: as §1
row,Structure (SMILES),IC50 [µM]
1,COc1ccc(NC(=O)/C=C/c2coc3cc(OC)ccc3c2=O)cc1,> 100
2,CCOc1ccc(NC(=O)/C=C/c2coc3cc(OC)ccc3c2=O)cc1,> 100
3,COc1ccc2c(=O)c(/C=C/C(=O)Nc3ccc(F)cc3)coc2c1,> 100
4,COc1ccc2c(=O)c(/C=C/C(=O)Nc3ccccc3Cl)coc2c1,> 100
5,COc1ccc2c(=O)c(/C=C/C(=O)NCc3ccccc3)coc2c1,> 100
6,COc1ccc2c(=O)c(/C=C/C(=O)Nc3cccc(C)c3)coc2c1,> 100
7,COc1ccc2c(=O)c(/C=C/C(=O)Nc3ccc(C)cc3)coc2c1,> 100
8,COc1ccc2c(=O)c(/C=C/C(=O)Nc3cc(C)ccc3C)coc2c1,> 100

# Tested on: not listed separately
# Experiment: Cytotoxicity against human HepG2(2.2.15) cells compound treated for 48 hrs followed by incubation for 9 days by MTT assay
# Type: cell-based
# Conditions: not given
# Outline: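 HepG2 2.2.15 cells kept 48 h in plates before adding compounds (DMSO stocks serially diluted in medium), then incubated at 37 °C for 9 days. Media-only wells as blank. MTT (5 g/L) added 4 h before lysis in 10% SDS/50% DMF, pH 7.2; OD at 570 nm gives percent cell death; CC50 derived.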
row,Structure (SMILES),CC50 at 48 h [µM]
1,COc1ccc(NC(=O)/C=C/c2coc3cc(OC)ccc3c2=O)cc1,718
2,CCOc1ccc(NC(=O)/C=C/c2coc3cc(OC)ccc3c2=O)cc1,460
3,COc1ccc2c(=O)c(/C=C/C(=O)Nc3ccc(F)cc3)coc2c1,743
4,COc1ccc2c(=O)c(/C=C/C(=O)Nc3ccccc3Cl)coc2c1,1010
5,COc1ccc2c(=O)c(/C=C/C(=O)NCc3ccccc3)coc2c1,376
6,COc1ccc2c(=O)c(/C=C/C(=O)Nc3cccc(C)c3)coc2c1,554
7,COc1ccc2c(=O)c(/C=C/C(=O)Nc3ccc(C)cc3)coc2c1,979
8,COc1ccc2c(=O)c(/C=C/C(=O)Nc3cc(C)ccc3C)coc2c1,1100

# Tested on: Hepatitis B virus
# Experiment: Antiviral activity against HBV infected in human HepG2(2.2.15) cells assessed as inhibition of viral replication after 9 days by fluorescence PCR method
# Type: functional, organism-based
# Conditions: HepG2 2.2.15, 216 h
# Outline: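 HepG2 2.2.15 cells given a range of compound concentrations for nine days; HBV DNA quantified by fluorescence PCR. IC50 taken as the concentration giving 50% inhibition of HBV DNA replication.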
row,Structure (SMILES),IC50 [µM]
1,COc1ccc(NC(=O)/C=C/c2coc3cc(OC)ccc3c2=O)cc1,14.2
2,CCOc1ccc(NC(=O)/C=C/c2coc3cc(OC)ccc3c2=O)cc1,> 100
3,COc1ccc2c(=O)c(/C=C/C(=O)Nc3ccc(F)cc3)coc2c1,> 100
4,COc1ccc2c(=O)c(/C=C/C(=O)Nc3ccccc3Cl)coc2c1,> 100
5,COc1ccc2c(=O)c(/C=C/C(=O)NCc3ccccc3)coc2c1,56.8
6,COc1ccc2c(=O)c(/C=C/C(=O)Nc3cccc(C)c3)coc2c1,34.9
7,COc1ccc2c(=O)c(/C=C/C(=O)Nc3ccc(C)cc3)coc2c1,28.2
8,COc1ccc2c(=O)c(/C=C/C(=O)Nc3cc(C)ccc3C)coc2c1,> 100

# Tested on: A549
# Experiment: Growth inhibition of human A549 cells after 48 hrs by MTT assay
# Type: functional, cell-based
# Conditions: A549, 48 h
# Outline: as §2
row,Structure (SMILES),IC50 [µM]
1,COc1ccc(NC(=O)/C=C/c2coc3cc(OC)ccc3c2=O)cc1,23
2,CCOc1ccc(NC(=O)/C=C/c2coc3cc(OC)ccc3c2=O)cc1,> 100
3,COc1ccc2c(=O)c(/C=C/C(=O)Nc3ccc(F)cc3)coc2c1,26.8
4,COc1ccc2c(=O)c(/C=C/C(=O)Nc3ccccc3Cl)coc2c1,29.9
5,COc1ccc2c(=O)c(/C=C/C(=O)NCc3ccccc3)coc2c1,11.8
6,COc1ccc2c(=O)c(/C=C/C(=O)Nc3cccc(C)c3)coc2c1,> 100
7,COc1ccc2c(=O)c(/C=C/C(=O)Nc3ccc(C)cc3)coc2c1,17.5
8,COc1ccc2c(=O)c(/C=C/C(=O)Nc3cc(C)ccc3C)coc2c1,15.5

# Tested on: not listed separately
# Experiment: Selectivity index, ratio of CC50 for human HepG2(2.2.15) cells to IC50 for HBV infected in human HepG2(2.2.15) cells assessed as inhibition of viral replication
# Type: functional
# Conditions: not given
# Outline: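 Selectivity index calculated as CC50 in HepG2 2.2.15 cells (MTT, 9-day exposure) divided by IC50 for HBV DNA reduction measured by fluorescence PCR after 9 days.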
row,Structure (SMILES),Ratio CC50/IC50
1,COc1ccc(NC(=O)/C=C/c2coc3cc(OC)ccc3c2=O)cc1,50.38
2,COc1ccc2c(=O)c(/C=C/C(=O)NCc3ccccc3)coc2c1,6.62
3,COc1ccc2c(=O)c(/C=C/C(=O)Nc3cccc(C)c3)coc2c1,15.85
4,COc1ccc2c(=O)c(/C=C/C(=O)Nc3ccc(C)cc3)coc2c1,34.69

# Tested on: HeLa
# Experiment: Growth inhibition of human HeLa cells after 48 hrs by MTT assay
# Type: functional, cell-based
# Conditions: not given
# Outline: as §2
row,Structure (SMILES),IC50 [µM]
1,COc1ccc(NC(=O)/C=C/c2coc3cc(OC)ccc3c2=O)cc1,13
2,CCOc1ccc(NC(=O)/C=C/c2coc3cc(OC)ccc3c2=O)cc1,> 100
3,COc1ccc2c(=O)c(/C=C/C(=O)Nc3ccc(F)cc3)coc2c1,9.68
4,COc1ccc2c(=O)c(/C=C/C(=O)Nc3ccccc3Cl)coc2c1,22.4
5,COc1ccc2c(=O)c(/C=C/C(=O)NCc3ccccc3)coc2c1,33.4
6,COc1ccc2c(=O)c(/C=C/C(=O)Nc3cccc(C)c3)coc2c1,> 100
7,COc1ccc2c(=O)c(/C=C/C(=O)Nc3ccc(C)cc3)coc2c1,24.1
8,COc1ccc2c(=O)c(/C=C/C(=O)Nc3cc(C)ccc3C)coc2c1,58.4

# Tested on: not listed separately
# Experiment: Growth inhibition of human L02 cells after 48 hrs by MTT assay
# Type: functional, cell-based
# Conditions: L02, 48 h
# Outline: as §2
row,Structure (SMILES),IC50 [µM]
1,COc1ccc(NC(=O)/C=C/c2coc3cc(OC)ccc3c2=O)cc1,> 200
2,CCOc1ccc(NC(=O)/C=C/c2coc3cc(OC)ccc3c2=O)cc1,> 200
3,COc1ccc2c(=O)c(/C=C/C(=O)Nc3ccc(F)cc3)coc2c1,> 200
4,COc1ccc2c(=O)c(/C=C/C(=O)Nc3ccccc3Cl)coc2c1,> 200
5,COc1ccc2c(=O)c(/C=C/C(=O)NCc3ccccc3)coc2c1,> 200
6,COc1ccc2c(=O)c(/C=C/C(=O)Nc3cccc(C)c3)coc2c1,> 200
7,COc1ccc2c(=O)c(/C=C/C(=O)Nc3ccc(C)cc3)coc2c1,> 200
8,COc1ccc2c(=O)c(/C=C/C(=O)Nc3cc(C)ccc3C)coc2c1,> 200

# Tested on: Huh-7
# Experiment: Growth inhibition of human HuH7 cells after 48 hrs by MTT assay
# Type: functional, cell-based
# Conditions: Huh-7, 48 h
# Outline: as §2
row,Structure (SMILES),IC50 [µM]
1,COc1ccc(NC(=O)/C=C/c2coc3cc(OC)ccc3c2=O)cc1,> 100
2,CCOc1ccc(NC(=O)/C=C/c2coc3cc(OC)ccc3c2=O)cc1,3.23
3,COc1ccc2c(=O)c(/C=C/C(=O)Nc3ccc(F)cc3)coc2c1,33.9
4,COc1ccc2c(=O)c(/C=C/C(=O)Nc3ccccc3Cl)coc2c1,58.4
5,COc1ccc2c(=O)c(/C=C/C(=O)NCc3ccccc3)coc2c1,13.6
6,COc1ccc2c(=O)c(/C=C/C(=O)Nc3cccc(C)c3)coc2c1,15.5
7,COc1ccc2c(=O)c(/C=C/C(=O)Nc3ccc(C)cc3)coc2c1,> 100
8,COc1ccc2c(=O)c(/C=C/C(=O)Nc3cc(C)ccc3C)coc2c1,11.1
9,O=c1[nH]cc(F)c(=O)[nH]1 [FLUOROURACIL],15.8
